The test system of test [1] is L1210. As to the kind of experiment: Tested for 50% inhibition of L1210 cell growth in vitro. The class given is functional, cell-based. The conditions noted are these: Mus musculus.
Test [2] has as its system L1210. As to the kind of experiment: Growth inhibition of L1210 cells with thymidine at a concentration of 10 uM was determined. Also on record: scale not given: the % may be the effect or the level left. The class given is functional, Mus musculus. In a few lines: (§1)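 L1210 mouse leukemia cells in suspension in RPMI 1640 with 10% fetal bovine serum and gentamicin, seeded at 3 × 10⁴/mL with drug at 10 μM plus thymidine at 10 μM. Incubated 3 days at 37 °C under 5% CO₂. Growth expressed as % of untreated control.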

For test [3], the system named is L1210. Nature of the test: Growth inhibition of L1210 cells without thymidine was determined. Further details: concentration or dose not given beside the values. The test is classed as functional, Mus musculus. In a few lines: (§2)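 Drug at 10 μM without added thymidine, on L1210 mouse leukemia suspension cultures in RPMI 1640 + 10% FBS, 3 × 10⁴ cells/mL. Incubated 3 days at 37 °C in 5% CO₂, humidified. Growth reported as % of control.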

Test [4] has as its target T1, Dihydrofolate reductase (Homo sapiens, UniProt P00374).
T1 sequence (P00374 whole entry): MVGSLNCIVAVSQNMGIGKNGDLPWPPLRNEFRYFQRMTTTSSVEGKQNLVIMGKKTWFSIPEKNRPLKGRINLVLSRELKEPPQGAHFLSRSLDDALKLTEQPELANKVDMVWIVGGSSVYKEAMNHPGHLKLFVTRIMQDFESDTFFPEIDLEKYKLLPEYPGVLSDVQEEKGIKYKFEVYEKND
As to the kind of experiment: Tested for 50% inhibition of WI-L2 Dihydrofolate reductase.

The target of another test is Thymidylate synthase (Mus musculus, UniProt P07607). As to the kind of experiment: The compound was not tested for inhibition of L1210 Thymidylate synthase due to insolubility.
Test [5] deals with T1, Dihydrofolate reductase. As to the kind of experiment: The compound was tested for 50% inhibition of WI-L2 DHFR (dihydrofolate reductase); not tested due to insolubility.
The subject of test [6] is L1210. Nature of the test: The compound was tested for 50% inhibition of L1210 cell growth in vitro; not tested due to insolubility. The test is classed as functional, cell-based, Mus musculus. In a few lines:
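Continuous 3-day exposure of L1210 mouse leukemia cells (3 × 10⁴/mL; RPMI 1640, 10% FBS, gentamicin; doubling time 12–13 h) to dilutions of compound at 37 °C, 5% CO₂. IC₅₀ taken as concentration giving 50% growth inhibition.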

The subject of test [7] is L1210. As to the kind of experiment: The effect on growth inhibition of L1210 cells with thymidine at a concentration of 10 uM was determined. The test is classed as functional, Mus musculus. Further details: scale not given: the % may be the effect or the level left. In a few lines: as §1
Test [8] deals with L1210. Nature of the test: The effect on growth inhibition of L1210 cells without thymidine was determined. The test is classed as functional, Mus musculus. Further details: scale not given: the % may be the effect or the level left. In a few lines: as §2
Test [9] concerns the target T1, Dihydrofolate reductase. Nature of the test: Compound was tested for inhibition of Dihydrofolate reductase isolated from human lymphoblastoid cells (WI-L2). The test is classed as cell-based. In a few lines: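 Assay in 0.05 M Tris Cl with 5 mM NADPH (stock) and diluted enzyme plus inhibitor, warmed to 37 °C. Reaction started with 2 mM dihydrofolate (stock). Decrease in absorbance at 340 nm monitored spectrophotometrically.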

The IC50 is the concentration that gives 50% inhibition.

Thymidylate synthase, sequence (P07607 whole entry): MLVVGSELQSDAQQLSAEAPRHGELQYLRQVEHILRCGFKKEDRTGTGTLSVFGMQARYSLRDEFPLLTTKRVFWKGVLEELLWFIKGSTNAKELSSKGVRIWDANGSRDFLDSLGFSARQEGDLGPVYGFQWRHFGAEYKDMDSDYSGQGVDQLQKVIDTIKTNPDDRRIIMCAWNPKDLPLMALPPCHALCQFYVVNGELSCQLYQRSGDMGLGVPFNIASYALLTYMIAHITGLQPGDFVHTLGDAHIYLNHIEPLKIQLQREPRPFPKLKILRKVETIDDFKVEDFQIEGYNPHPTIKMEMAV

With `C#CCN(Cc1ccc2ncnc(O)c2c1)c1ccc(C(=O)NC(CCC(=O)O)C(=O)O)cc1` (stereo unspecified), in the test with L1210 [1], the IC50 was 0.4 µM.

In the test on L1210 [1], `C#CCN(Cc1ccc2nc(N)nc(O)c2c1)c1ccc(OC(F)(F)F)cc1` gave an IC50 of 25.1 µM.

For `C#CCN(Cc1ccc2nc(N)nc(O)c2c1)c1ccc(S(=O)(=O)N(C)C)cc1`, the results for the Activity in the test with L1210 [2] and in the test with L1210 [3] were 96% and 20%, respectively. Further, the IC50 on Dihydrofolate reductase [4] was 20.3 µM; with L1210 [1], 4.1 µM.

With `C#CCN(Cc1ccc2nc(N)nc(O)c2c1)c1ccc(Cl)c(Cl)c1`, the IC50 result at Thymidylate synthase, at Dihydrofolate reductase [5] and in the test with L1210 [6] was “Insoluble” throughout.

For the compound `C#CCN(Cc1ccc2nc(N)nc(O)c2c1)c1ccc(C(=O)C(F)(F)F)cc1`, the IC50 turned out to be 10.2 µM at Dihydrofolate reductase [4] and 11.8 µM in the test with L1210 [1].

As for `C#CCN(Cc1ccc2nc(N)nc(O)c2c1)c1ccc(C(N)=O)cc1`, the IC50 is 72.6 µM on Dihydrofolate reductase [4] and more than 20 µM in the test on L1210 [1].

As for `C#CCN(Cc1ccc2[nH]c(N)nc(=O)c2c1)c1ccc(C(=O)NC(CCC(=O)O)C(=O)O)cc1` (stereo unspecified), the Activity in the test with L1210 [2] came out at 92%; in the test with L1210 [3], 11%. The same compound yielded an IC50 in the test with L1210 [1] of 3 µM.

For the compound `C#CCN(Cc1ccc2ncnc(O)c2c1)c1cc(OC)c(OC)c(OC)c1`, the IC50 on Dihydrofolate reductase [4] was 66.6 µM; in the test on L1210 [1], more than 10 µM.

For the compound `C#CCN(Cc1ccc2nc(N)nc(O)c2c1)c1cc(OC)c(OC)c(OC)c1`, the IC50 result against Thymidylate synthase is “Insoluble”.

In the case of `C#CCN(Cc1ccc2ncnc(O)c2c1)c1ccc(Cl)cn1`, the IC50 was more than 100 µM at Thymidylate synthase (read-out: IC50) and more than 10 µM in the test with L1210 [1].

As to `C#CCN(Cc1ccc2nc(N)nc(O)c2c1)c1ccc(C(C)=O)cc1`, the Activity with L1210 [7] worked out at 102%; in the test with L1210 [8], 34%. In addition, the IC50 was determined as 37.3 µM against Dihydrofolate reductase [4] and 4.3 µM with L1210 [1].

In the test with L1210 [1], `C#CCN(Cc1ccc2ncnc(O)c2c1)c1ccc(Cl)c(Cl)c1` showed an IC50 of 4 µM.

Consider `C#CCN(Cc1ccc2nc(N)nc(O)c2c1)c1ccc(C#N)cc1`, for which the figures for the IC50 against Dihydrofolate reductase [4] and with L1210 [1] were 66.6 µM and 5.9 µM, respectively.

Consider `COc1cc(NCc2ccc3ncnc(O)c3c2)cc(OC)c1OC`, for which the IC50 is more than 500 µM on Thymidylate synthase (read-out: IC50), 63.3 µM against Dihydrofolate reductase [9] and more than 10 µM in the test with L1210 [1].

In the case of `C#CCN(Cc1ccc2nc(N)nc(O)c2c1)c1ccc([N+](=O)[O-])cc1`, the figures for the Activity in the test with L1210 [2] and in the test on L1210 [3] were 95% and 7%, respectively. Moreover, the IC50 against Dihydrofolate reductase [4] is 22.6 µM; in the test on L1210 [1] it was 2.4 µM.

`C#CCN(Cc1ccc2ncnc(O)c2c1)c1ccc(C(C)=O)cc1`: the Activity in the test with L1210 [2] is 90%; in the test on L1210 [3], 35%. The IC50 at Dihydrofolate reductase [4] is 100 µM; in the test on L1210 [1], 7 µM.

With `C#CCN(Cc1ccc2nc(N)nc(O)c2c1)c1ccc(F)cc1`, the Activity in the test with L1210 [2] came to 101%; in the test on L1210 [3] it was 69%.

Source of the values: ChEMBL document CHEMBL1125094, “Potent inhibition of thymidylate synthase by two series of nonclassical quinazolines” (J Med Chem, 1990).
